ChEMBL document CHEMBL4616671, “Identification of N-Phenyl-7H-pyrrolo[2,3-d]pyrimidin-4-amine Derivatives as Novel, Potent, and Selective NF-κB Inducing Kinase (NIK) Inhibitors for the Treatment of Psoriasis” (J Med Chem, 2020)
The source made the active and inactive calls. The rule behind the calls is not given here.

How the values were obtained:
Aurora kinase B = Aurora kinase B (Homo sapiens, UniProt Q96GD4); test: Inhibition of human Aurora B using [H-LRRASLG] as substrate in presence of [gamma33P]ATP by hotspot assay
Aurora kinase B, sequence (Q96GD4 whole entry): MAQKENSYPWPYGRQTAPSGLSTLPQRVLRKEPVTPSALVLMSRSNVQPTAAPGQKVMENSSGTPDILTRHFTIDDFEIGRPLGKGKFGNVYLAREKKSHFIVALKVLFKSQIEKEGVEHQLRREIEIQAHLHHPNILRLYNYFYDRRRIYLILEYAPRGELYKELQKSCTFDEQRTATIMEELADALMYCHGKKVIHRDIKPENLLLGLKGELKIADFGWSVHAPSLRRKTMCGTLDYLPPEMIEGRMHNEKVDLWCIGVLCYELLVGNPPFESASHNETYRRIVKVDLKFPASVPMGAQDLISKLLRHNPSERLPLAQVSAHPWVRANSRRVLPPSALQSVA

Activated CDC42 kinase 1 = Activated CDC42 kinase 1 (Homo sapiens, UniProt Q07912); test: Inhibition of human ACK1 using [EAIYAAPFAKKK] as substrate in presence of [gamma33P]ATP by hotspot assay
Activated CDC42 kinase 1, sequence (Q07912 whole entry): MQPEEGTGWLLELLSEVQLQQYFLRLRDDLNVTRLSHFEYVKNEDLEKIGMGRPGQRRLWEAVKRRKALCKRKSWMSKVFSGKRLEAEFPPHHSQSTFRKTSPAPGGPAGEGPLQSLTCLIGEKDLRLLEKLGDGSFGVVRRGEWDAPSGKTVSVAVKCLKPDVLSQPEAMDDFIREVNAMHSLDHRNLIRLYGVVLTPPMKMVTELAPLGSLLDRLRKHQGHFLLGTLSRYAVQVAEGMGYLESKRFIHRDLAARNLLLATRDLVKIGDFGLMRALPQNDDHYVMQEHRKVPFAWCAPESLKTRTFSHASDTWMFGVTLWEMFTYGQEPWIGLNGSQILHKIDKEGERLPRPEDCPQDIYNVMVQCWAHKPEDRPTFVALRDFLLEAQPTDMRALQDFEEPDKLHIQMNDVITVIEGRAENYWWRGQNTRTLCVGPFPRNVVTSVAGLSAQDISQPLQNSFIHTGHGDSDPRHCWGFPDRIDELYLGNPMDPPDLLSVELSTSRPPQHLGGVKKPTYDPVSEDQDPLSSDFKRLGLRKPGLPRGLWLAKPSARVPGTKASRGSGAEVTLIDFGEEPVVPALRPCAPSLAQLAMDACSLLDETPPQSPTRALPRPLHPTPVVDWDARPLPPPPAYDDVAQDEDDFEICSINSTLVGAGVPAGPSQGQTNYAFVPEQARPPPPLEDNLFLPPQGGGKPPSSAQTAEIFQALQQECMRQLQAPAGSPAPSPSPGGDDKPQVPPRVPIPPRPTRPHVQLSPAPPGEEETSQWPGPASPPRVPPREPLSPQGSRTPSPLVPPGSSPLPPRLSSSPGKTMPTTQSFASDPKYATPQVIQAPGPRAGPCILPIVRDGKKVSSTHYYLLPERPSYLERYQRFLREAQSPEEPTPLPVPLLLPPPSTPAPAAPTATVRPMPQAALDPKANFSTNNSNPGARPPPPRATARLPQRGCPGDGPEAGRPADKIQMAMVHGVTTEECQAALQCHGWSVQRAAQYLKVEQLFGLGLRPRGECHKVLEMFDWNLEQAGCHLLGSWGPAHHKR

Homo sapiens [1] = species on record: Homo sapiens; test: Selectivity ratio of IC50 for human JAK1 to IC50 for human NIK
Homo sapiens [2] = species on record: Homo sapiens; test: Selectivity ratio of IC50 for human JAK3 to IC50 for human NIK
[3] = Elimination half life in monkey liver microsomes incubated for 10 mins followed by potassium phosphate buffer addition and measured after 5 to 60 mins by LC-MS/MS analysis; type: ADME, Macaca mulatta, Microsome; conditions: rhesus monkey, read-out: beta t1/2
In short: (§1)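 Rat, dog, monkey or human liver microsomes pre-incubated with compound at 37 °C for 10 min; reaction started after pre-warming and stopped at 5, 15, 30, 60 min with chilled quench containing tolbutamide and labetalol. No-cofactor control in 100 mM potassium phosphate for 60 min. LC-MS/MS analysis; first-order fit: k = −slope, T1/2 = 0.693/k, CLint = k/microsomal protein concentration.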

[4] = Elimination half life in dog liver microsomes incubated for 10 mins followed by potassium phosphate buffer addition and measured after 5 to 60 mins by LC-MS/MS analysis; type: ADME, Canis lupus familiaris, Microsome; conditions: read-out: beta t1/2; in short: as §1
[5] = Intrinsic clearance in monkey liver microsomes assessed as per mg of protein incubated for 10 mins followed by potassium phosphate buffer addition and measured after 5 to 60 mins by LC-MS/MS analysis; type: ADME, Macaca mulatta, Microsome; conditions: rhesus monkey, read-out: CLH; in short: as §1
[6] = Intrinsic clearance in rat liver microsomes assessed as per mg of protein incubated for 10 mins followed by potassium phosphate buffer addition and measured after 5 to 60 mins by LC-MS/MS analysis; type: ADME, Microsome; conditions: read-out: CLH; in short: as §1
[7] = Clearance in Sprague-Dawley rat at 1 mg/kg, iv administered as single bolus dose by LC-MS/MS analysis; type: ADME, organism-based; conditions: in vivo
[8] = Cmax in Sprague-Dawley rat at 10 mg/kg, po administered via gavage measured at 0.833 hrs by LC-MS/MS analysis; type: ADME, organism-based; set-up: dose 10 mg/kg, route oral; conditions: in vivo
[9] = Half life in Sprague-Dawley rat at 10 mg/kg, po administered via gavage by LC-MS/MS analysis; type: ADME, organism-based; conditions: in vivo
[10] = Tmax in Sprague-Dawley rat at 10 mg/kg, po administered via gavage by LC-MS/MS analysis; type: ADME, organism-based; conditions: in vivo
In short: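 SD rats, 3 per group. Single IV bolus at 1 mg/kg in DMSO:PEG200:saline 20:20:60 (0.2 mg/mL), or oral gavage at 10 mg/kg as suspension in 0.5% CMC-Na/0.2% Tween 80 (1 mg/mL). Plasma protein-precipitated with acetonitrile containing internal standards, then quantified by LC-MS/MS. Parameters derived by noncompartmental analysis. Mean ± SD.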

J774 [11] = test: Antiinflammatory activity in mouse J774 cells assessed as reduction in LPS-induced IL23 mRNA level by SYBR green dye-based quantitative PCR analysis; type: functional, cell-based
In short: (§2)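 LPS-stimulated J774 macrophages; mRNA quantified by qPCR using 4 µL cDNA plus 16 µL master mix per reaction. Mean ± SD of three biological replicates; significance by two-tailed Student's t-test against the model group.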

J774 [12] = test: Antiinflammatory activity in mouse J774 cells assessed as reduction in LPS-induced CCL3 mRNA level by SYBR green dye-based quantitative PCR analysis; type: functional, cell-based; in short: as §2
Mus musculus [13] = test: Protection against IMQ-induced dermatitis in C57 mouse model of psoriasis assessed as reduction in invasive erythema at 60 to 120 mg/kg, ig administered once daily starting from day 3 post IMQ-challenge and measured 2 days post-last dose of IMQ; type: functional, organism-based
In short: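 C57 mice given 5% imiquimod cream on the back once daily for 7 days; intragastric dosing 60 or 120 mg/kg once daily from day 3 to end, n = 6 per group. Dorsal skin phenotype assessed by imaging.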

Mus musculus [14] = test: Suppression of IMQ-induced epidermal acanthosis in ig dosed C57 mouse model of psoriasis assessed as reduction in epidermal thickness administered once daily starting from day 3 post IMQ-challenge and measured 2 days post-last dose of IMQ by hematoxylin-eosin staining based confocal laser scanning microscopy; type: functional, organism-based
In short: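 IMQ-induced C57 mice (5% cream 7 days; 60 or 120 mg/kg i.g. daily from day 3, n = 6). Formalin-fixed, paraffin-embedded back skin cut at 3 µm and H&E stained. Epidermal thickness measured in six randomly chosen fields; blind evaluation by two pathologists.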

Mus musculus [15] = test: Suppression of IMQ-induced psoriasis in ig dosed C57 mouse assessed as reduction in serum TNFalpha level administered once daily starting from day 3 post IMQ-challenge and measured 2 days post-last dose of IMQ by ELISA; type: functional, organism-based
In short: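 Psoriasis-like dermatitis induced by 5% imiquimod cream on back skin of C57 mice, q.d. for seven days. Oral (i.g.) dosing q.d. at 60 or 120 mg/kg from day 3 to study end, n = 6 per group. At end, blood held at 4 °C for 12 h, then centrifuged. Serum TNFα measured by ELISA. Mean ± SEM.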

Mus musculus [16] = test: Suppression of IMQ-induced psoriasis in ig dosed C57 mouse assessed as reduction in serum IL-17A level administered once daily starting from day 3 post IMQ-challenge and measured 2 days post-last dose of IMQ by ELISA; type: functional, organism-based
In short: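 IMQ-induced C57 mice (5% cream 7 days; 60 or 120 mg/kg i.g. daily from day 3). Blood collected at end of dosing, held 12 h at 4 °C, centrifuged; serum IL-17A by ELISA. Mean ± SEM.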

Mus musculus [17] = test: Suppression of IMQ-induced psoriasis in C57 mouse assessed as reduction in macrophage infiltration in back skin tissue at 60 to 120 mg/kg, ig administered starting from day 3 post IMQ-challenge and measured 2 days post-last dose of IMQ by F4/80 immunofluorescence staining based assay; type: functional, organism-based
In short: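 IMQ-induced C57 mice (5% cream 7 days; 60 or 120 mg/kg i.g. daily from day 3). Frozen back-skin sections, 6 µm, stained with F4/80 antibody, DAPI counterstain, and imaged by confocal microscopy. Significance by two-tailed t-test.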

[18] = molecular target: Mitogen-activated protein kinase kinase kinase 14 (Mus musculus) (UniProt Q9WUL6); test: (§3) In vivo inhibition of NIK in C57 mouse model of IMQ-induced psoriasis assessed as reduction in NF-kappaB signalling in back skin by measuring decrease in TNF-alpha mRNA level at 60 to 120 mg/kg, po administered starting from day 3 post IMQ-challenge and measured 2 days post-last dose of IMQ by qPCR analysis; type: functional, organism-based
Mitogen-activated protein kinase kinase kinase 14 (Mus musculus), sequence (Q9WUL6 whole entry): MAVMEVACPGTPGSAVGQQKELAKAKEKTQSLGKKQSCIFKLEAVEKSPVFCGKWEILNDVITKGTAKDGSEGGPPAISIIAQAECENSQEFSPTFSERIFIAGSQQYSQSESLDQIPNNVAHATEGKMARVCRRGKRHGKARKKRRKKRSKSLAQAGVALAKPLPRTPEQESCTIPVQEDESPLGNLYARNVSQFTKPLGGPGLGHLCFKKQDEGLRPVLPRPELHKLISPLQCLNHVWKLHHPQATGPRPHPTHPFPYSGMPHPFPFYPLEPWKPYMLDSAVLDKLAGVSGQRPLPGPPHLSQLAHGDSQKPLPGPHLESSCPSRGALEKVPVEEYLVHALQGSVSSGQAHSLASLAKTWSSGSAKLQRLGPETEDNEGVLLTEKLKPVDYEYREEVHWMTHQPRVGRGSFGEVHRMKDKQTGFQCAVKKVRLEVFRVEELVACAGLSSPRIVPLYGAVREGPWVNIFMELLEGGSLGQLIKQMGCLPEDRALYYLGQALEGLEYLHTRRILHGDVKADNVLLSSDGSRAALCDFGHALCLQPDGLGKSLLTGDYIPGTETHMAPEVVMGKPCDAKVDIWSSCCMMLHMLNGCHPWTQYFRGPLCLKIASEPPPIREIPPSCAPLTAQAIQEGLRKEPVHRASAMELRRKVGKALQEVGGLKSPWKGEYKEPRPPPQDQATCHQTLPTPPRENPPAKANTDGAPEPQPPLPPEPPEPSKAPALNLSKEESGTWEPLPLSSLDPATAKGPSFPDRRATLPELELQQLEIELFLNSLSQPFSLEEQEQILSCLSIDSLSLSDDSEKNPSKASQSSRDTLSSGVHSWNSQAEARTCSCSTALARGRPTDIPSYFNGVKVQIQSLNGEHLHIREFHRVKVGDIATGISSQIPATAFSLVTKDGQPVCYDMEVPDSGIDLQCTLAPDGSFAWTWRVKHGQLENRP
In short: (§4)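 IMQ psoriasis model: 5% imiquimod cream applied to C57 mouse back skin once daily for seven days; oral dosing 60 or 120 mg/kg once daily from day 3, n = 6 per group. Back-skin mRNA measured by qPCR.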

[19] = molecular target: Mitogen-activated protein kinase kinase kinase 14 (Mus musculus) (UniProt Q9WUL6); test: as §3, with “in” for “in TNF-alpha”, “mRNA IL-10” for “mRNA”; type: functional, organism-based; in short: as §4
[20] = molecular target: Mitogen-activated protein kinase kinase kinase 14 (Mus musculus) (UniProt Q9WUL6); test: as §3, with “in” for “in TNF-alpha”, “mRNA IL-12” for “mRNA”; type: functional, organism-based
In short: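 C57 mice had 5% imiquimod cream applied to the back skin once daily for seven consecutive days. Oral gavage dosing at 60 or 120 mg/kg once daily started on day 3 and continued to the end, with n = 6 per group alongside normal and IMQ-only model groups. Back-skin mRNA was quantified by qPCR.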

Question: Which IC50 (Aurora kinase B) does the source give for `CC(O)(C#Cc1ccc(N2CCOCC2)c(Nc2ncnc3[nH]ccc23)c1)c1nccs1` (racemic) here?
Answer: 43.2 nM

Question: What about the IC50 (Activated CDC42 kinase 1) of the same compound?
Answer: 192 nM

Question: What about the Ratio IC50 (Homo sapiens [1]) of the same compound?
Answer: 4 to 20

Question: What about the Ratio IC50 (Homo sapiens [2]) of the same compound?
Answer: 4 to 20

Question: What about the half-life [3] of the same compound?
Answer: 18 min

Question: What about the half-life [4] of the same compound?
Answer: 32.4 min

Question: What about the microsomal CLint [5] of the same compound?
Answer: 76.8 µL/min/mg

Question: What about the microsomal CLint [6] of the same compound?
Answer: 45 µL/min/mg

Question: What about the clearance [7] of the same compound?
Answer: 40.3 mL/min/kg

Question: What about the Cmax [8] of the same compound?
Answer: 772 ng/mL

Question: What about the half-life [9] of the same compound?
Answer: 83.4 min

Question: What about the Tmax [10] of the same compound?
Answer: 50 min

Question: What about the Activity (J774 [11]) of the same compound?
Answer: Active

Question: What about the Activity (J774 [12]) of the same compound?
Answer: Active

Question: What about the Activity (Mus musculus [13]) of the same compound?
Answer: Active

Question: And the inhibition (Mus musculus [14])?
Answer: Dose-dependent effect

Question: What about the inhibition (Mus musculus [15]) of the same compound?
Answer: Dose-dependent effect

Question: And the inhibition (Mus musculus [16])?
Answer: Dose-dependent effect

Question: What about the inhibition (Mus musculus [17]) of the same compound?
Answer: Active

Question: What about the inhibition [18] of the same compound?
Answer: Active

Question: And the inhibition [19]?
Answer: Active

Question: What about the inhibition [20] of the same compound?
Answer: Active
